Experiment [1] deals with T1, 3-hydroxy-3-methylglutaryl-coenzyme A reductase (Rattus norvegicus, UniProt P51639).
T1 sequence (P51639 whole entry): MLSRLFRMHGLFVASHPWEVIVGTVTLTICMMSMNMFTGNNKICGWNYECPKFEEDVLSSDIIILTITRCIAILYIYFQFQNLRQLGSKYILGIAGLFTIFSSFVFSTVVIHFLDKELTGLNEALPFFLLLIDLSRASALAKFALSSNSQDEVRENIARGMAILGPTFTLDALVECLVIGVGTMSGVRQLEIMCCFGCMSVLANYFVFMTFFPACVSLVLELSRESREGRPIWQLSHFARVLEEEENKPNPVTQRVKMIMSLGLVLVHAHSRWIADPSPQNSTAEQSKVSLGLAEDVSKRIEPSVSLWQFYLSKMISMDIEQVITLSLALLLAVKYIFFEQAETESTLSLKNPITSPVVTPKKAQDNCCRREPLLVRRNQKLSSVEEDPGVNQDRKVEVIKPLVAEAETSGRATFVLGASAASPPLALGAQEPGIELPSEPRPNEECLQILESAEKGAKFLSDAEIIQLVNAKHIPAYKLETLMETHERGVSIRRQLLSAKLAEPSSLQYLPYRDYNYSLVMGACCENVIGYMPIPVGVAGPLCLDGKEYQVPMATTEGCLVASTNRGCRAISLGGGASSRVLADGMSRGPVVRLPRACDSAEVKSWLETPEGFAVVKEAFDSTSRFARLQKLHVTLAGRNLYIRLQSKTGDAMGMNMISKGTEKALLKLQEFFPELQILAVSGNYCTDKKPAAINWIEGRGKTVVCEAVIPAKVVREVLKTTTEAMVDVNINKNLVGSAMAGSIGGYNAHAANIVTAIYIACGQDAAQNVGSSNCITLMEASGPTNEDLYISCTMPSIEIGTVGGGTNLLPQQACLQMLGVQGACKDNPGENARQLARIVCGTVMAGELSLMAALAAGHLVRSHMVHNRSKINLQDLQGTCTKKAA
Briefly: The compound was tested in vitro for inhibition of rat hepatic HMG-CoA reductase. Type of experiment: functional. To be noted: read-out: I50. A digest of the protocol:
(§1)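 Enzyme source: hepatic microsomes from cholestyramine-fed Sprague-Dawley rats. Final assay conditions: 0.04 M potassium phosphate pH 7.2, KCl, sucrose, EDTA, 10 mM DTT, 1% DMSO, 50-200 µg microsomal protein. Microsomes were preincubated with 2.7 mM NADPH for 15 min at 37 °C, then with compound for 15 min. 100 µM 14C-[D,L]-HMG-CoA was then added for 20 min at 37 °C. Read-out: 14C-mevalonate, corrected by 3H-mevalonate recovery. I50 taken from composite dose-response regressions, 2-5 experiments.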

The target of experiment [2] is T1, 3-hydroxy-3-methylglutaryl-coenzyme A reductase. Briefly: In vitro for inhibition of rat HMG-CoA reductase. The note with it: read-out: I50. A digest of the protocol:
as §1

The species entered for experiment [3] is Homo sapiens. As to the kind of experiment: The compound was tested for inhibition of Cholesterol synthesis from [14C]- Acetate in human skin fibroblasts. To be noted: read-out: I 50. It is filed as functional. The gist of the method: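 Human skin fibroblasts (passage 7-27) were plated at 5 × 10^5 cells/well and cultured 18 h. Sterol synthesis was induced by 24 h in serum-free MEM with 1.0% fatty acid-free BSA. Cells were preincubated with compound for 30 min (DMSO ≤1.0%), then given sodium [1-14C]acetate at 2.0 µCi/mL for 4 h. Label in the extracted cholesterol peak was compared with controls. I50 from composite curves of ≥2 experiments.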

The subject of experiment [4] is Rattus norvegicus. As to the kind of experiment: The compound was tested in vivo for inhibition of Cholesterol Biosynthesis from [14C]- acetate in rat after peroral administration. It is filed as functional. To be noted: po.
The species named for experiment [5] is Rattus norvegicus. As to the kind of experiment: The compound was tested for inhibition of Cholesterol synthesis from [14C]- Acetate in hepatocytes of rats. The note with it: Hepatocyte, read-out: I 50. It is filed as functional. A digest of the protocol:
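Rat hepatocytes were freshly isolated by collagenase perfusion, 70-90% viable. Cells were suspended at 5 × 10^6 per 2.0 mL in Tris pH 7.4 incubation medium with cofactors; DMSO was ≤1.0% final. Incubation was with [14C]acetate (2 µCi/mL) for 2.0 h at 37 °C. Lipids were extracted by Bligh-Dyer and the percent of label in the cholesterol peak was compared with controls. I50 from composite curves of two or more studies.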

The nature of experiment [6]: It is the ratio of I50 fibroblasts to that of I50 hepatocytes. Type of experiment: functional, Hepatocyte. The gist of the method:
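Selectivity is the ratio of I50 in human skin fibroblasts to I50 in freshly isolated rat hepatocytes. Each I50 came from [14C]acetate incorporation into cholesterol, measured as percent inhibition versus controls from composite dose-response data.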

The structures appear in SMILES notation.

One may read the ED50 as the midpoint of the dose-response relation. Low values mean greater potency, high ones weaker potency.

Take `Cc1nc(-c2ccccc2)c(C)c(-c2ccc(F)cc2)c1COP(=O)(O)C[C@H](O)CC(=O)O`: the IC50 in experiment [1] was 1300 nM.
On to `Cc1c(-c2ccccc2)nc(C(C)C)c(CCP(=O)(O)C[C@H](O)CC(=O)O)c1-c1ccc(F)cc1`, for which, in experiment [2], the IC50 came to 9.2 nM.
On the same count and under the same terms, as for `CCc1nc(-c2ccccc2)c(C)c(-c2ccc(F)cc2)c1CCP(=O)(O)C[C@H](O)CC(=O)O`, the figure is 79.8 nM; as for `CC(C)c1cc(-c2ccccc2)nc(-c2ccc(F)cc2)c1C#CP(=O)(O)C[C@H](O)CC(=O)O`, 420 nM; as for `CC(C)c1nc(-c2cccc3c2OCO3)cc(-c2ccc(F)cc2)c1C#CP(=O)(O)C[C@H](O)CC(=O)O`, 84.6 nM.
The same measure, in the same setting: next, `CC(C)c1nc(C(c2ccccc2)c2ccccc2)cc(-c2ccc(F)cc2)c1C#CP(=O)(O)C[C@H](O)CC(=O)O`: 14.9 nM; `CC(C)c1nc2c(c(-c3ccc(F)cc3)c1/C=C/P(=O)(O)C[C@H](O)CC(=O)O)CCCc1ccccc1-2`: 1.3 nM.
As to `CC(C)c1nc2c(c(-c3ccc(F)cc3)c1C#CP(=O)(O)C[C@H](O)CC(=O)O)Cc1ccccc1-2`, in experiment [2], the IC50 came to 75.6 nM.
Regarding `CC(C)c1nc2c(c(-c3ccc(F)cc3)c1CCP(=O)(O)C[C@H](O)CC(=O)O)CCCc1ccccc1-2`, the IC50 in experiment [2] is 18.6 nM.
As to `CC(C)c1nc(-c2ccccc2)c(F)c(-c2ccc(F)cc2)c1C#CP(=O)(O)C[C@H](O)CC(=O)O`, the IC50 in experiment [2] amounted to 44.9 nM.
Still for that read-out and setting: as for `Cc1c(-c2ccccc2)nc(C2CC2)c(C#CP(=O)(O)C[C@H](O)CC(=O)O)c1-c1ccc(F)cc1`, the figure is 4.6 nM; as for `CC(C)c1nc2c(c(-c3ccc(F)cc3)c1C#CP(=O)(O)C[C@H](O)CC(=O)O)CCc1ccccc1-2`, 52.5 nM.
Regarding `CC(C)c1nc(C(C)(C)C)cc(-c2ccc(F)cc2)c1COP(=O)(O)C[C@H](O)CC(=O)O`, in experiment [1], the IC50 worked out at 1.4 nM.
Regarding `CC(C)c1nc(C(C)(C)C)cc(-c2ccc(F)cc2)c1CCP(=O)(O)C[C@H](O)CC(=O)O`, in experiment [2], the IC50 worked out at 17.2 nM.
Same read-out and setting: as for `CCc1nc(-c2ccccc2)c(C)c(-c2ccc(F)cc2)c1C#CP(=O)(O)C[C@H](O)CC(=O)O`, the figure is 110 nM; as for `Cc1nc(-c2ccccc2)c(C)c(-c2ccc(F)cc2)c1CCP(=O)(O)C[C@H](O)CC(=O)O`, 235 nM.
With `CC(C)c1nc(C(C)(C)C)cc(-c2ccc(F)cc2)c1/C=C/P(=O)(O)C[C@H](O)CC(=O)O`, in experiment [2], the IC50 was 3.2 nM.
Still for that read-out and setting: as for `CC(C)c1nc(-c2cc(F)c(F)c(F)c2F)cc(-c2ccc(F)cc2)c1C#CP(=O)(O)C[C@H](O)CC(=O)O`, the figure is 8.9 nM.
Turning to `Cc1c(-c2ccccc2)nc(C2CC2)c(/C=C/P(=O)(O)C[C@H](O)CC(=O)O)c1-c1ccc(F)cc1`, the IC50 in experiment [2] came out at 2.5 nM.
On the same count and under the same terms, next, `CC(C)c1nc(-c2ccccc2)cc(-c2ccc(F)cc2)c1CCP(=O)(O)C[C@H](O)CC(=O)O`: 181 nM; `Cc1cc(F)ccc1-c1cc(-c2ccccc2)nc(C(C)C)c1CCP(=O)(O)C[C@H](O)CC(=O)O`: 115 nM; `CC(C)c1nc(C23CC4CC(CC(C4)C2)C3)cc(-c2ccc(F)cc2)c1C#CP(=O)(O)C[C@H](O)CC(=O)O`: 43.8 nM.
Same read-out and setting: next, `CC(C)c1nc(-c2cccc3ccccc23)cc(-c2ccc(F)cc2)c1C#CP(=O)(O)C[C@H](O)CC(=O)O`: 28.7 nM.
On to `CCc1c(-c2ccccc2)nc(C(C)C)c(C#CP(=O)([O-])C[C@H](O)CC(=O)[O-])c1-c1ccc(F)cc1.[Na+].[Na+]`, for which the IC50 in experiment [3] stood at 6750 nM; in experiment [2] it was 5.6 nM; in experiment [5], 519 nM. The ED50 in experiment [4] came to 4.5 mg/kg. Moreover, the Selectivity in experiment [6] is 13.
Consider `CCc1nc(-c2ccccc2)c(C)c(-c2ccc(F)cc2)c1COP(=O)(O)C[C@H](O)CC(=O)O`, for which, in experiment [1], the IC50 is 19.4 nM.
As to `CC(C)c1nc(-c2ccccc2)c(-c2ccccc2)c(-c2ccc(F)cc2)c1C#CP(=O)(O)C[C@H](O)CC(=O)O`, in experiment [2], the IC50 came to 15.6 nM.
Still for that read-out and setting: as for `CCc1c(-c2ccccc2)nc(C(C)C)c(CCP(=O)(O)C[C@H](O)CC(=O)O)c1-c1ccc(F)cc1`, the figure is 19.1 nM; as for `Cc1nc(-c2ccccc2)c(C)c(-c2ccc(F)cc2)c1C#CP(=O)(O)C[C@H](O)CC(=O)O`, 1300 nM; as for `CC(C)c1nc(-c2ccccc2Cc2ccccc2)cc(-c2ccc(F)cc2)c1C#CP(=O)(O)C[C@H](O)CC(=O)O`, 62.6 nM.
Same read-out and setting: as for `Cc1cc(F)ccc1-c1cc(-c2ccccc2)nc(C(C)C)c1/C=C/P(=O)(O)C[C@H](O)CC(=O)O`, the figure is 3.9 nM; as for `Cc1cc(F)ccc1-c1cc(-c2ccccc2)nc(C(C)C)c1C#CP(=O)(O)C[C@H](O)CC(=O)O`, 156 nM; as for `CC(C)c1nc(-c2ccccc2)c(C(C)C)c(-c2ccc(F)cc2)c1C#CP(=O)(O)C[C@H](O)CC(=O)O`, 9.8 nM.
For `O=C(O)C[C@@H](O)CP(=O)(O)OCc1c(-c2ccc(F)cc2)cc(-c2ccccc2)nc1C1CC1`, the IC50 in experiment [1] turned out to be 29 nM.
The same measure, in the same setting: as for `Cc1c(-c2ccccc2)nc(C(C)C)c(COP(=O)(O)C[C@H](O)CC(=O)O)c1-c1ccc(F)cc1`, the figure is 5.1 nM.
For `Cc1cc(-c2cc(-c3ccccc3)nc(C(C)C)c2C#CP(=O)(O)C[C@H](O)CC(=O)O)ccc1F`, the IC50 in experiment [2] was 22 nM.
For the compound `Cc1c(-c2ccccc2)nc(C2CC2)c(COP(=O)(O)C[C@H](O)CC(=O)O)c1-c1ccc(F)cc1`, in experiment [1], the IC50 is 1.3 nM.
On to `CC(C)c1nc(-c2ccccc2)cc(-c2ccc(F)cc2)c1COP(=O)(O)C[C@H](O)CC(=O)O`, for which the IC50 in experiment [1] stood at 12.7 nM.
As to `CC(C)c1cc(-c2ccc(F)cc2)c(C#CP(=O)(O)C[C@H](O)CC(=O)O)c(C(C)C)n1`, the IC50 in experiment [2] turned out to be 80.9 nM.
The same measure, in the same setting: as for `CC(C)c1cc(-c2ccccc2)nc(-c2ccc(F)cc2)c1/C=C/P(=O)(O)C[C@H](O)CC(=O)O`, the figure is 45.3 nM.
`CC(C)(C)c1nc(-c2ccccc2)cc(-c2ccc(F)cc2)c1C#CP(=O)(O)C[C@H](O)CC(=O)O`: the IC50 in experiment [2] turned out to be 68.4 nM.
`O=C(O)C[C@@H](O)CP(=O)(O)C#Cc1c(-c2ccc(F)cc2)cc(-c2ccccc2)nc1C1CC1`: the IC50 in experiment [2] amounted to 90.9 nM.
On the same count and under the same terms, next, `CC(C)c1nc(C2CC2)cc(-c2ccc(F)cc2)c1C#CP(=O)(O)C[C@H](O)CC(=O)O`: 4.2 nM.
Turning to `CCc1c(-c2ccccc2)nc(C(C)C)c(COP(=O)(O)C[C@H](O)CC(=O)O)c1-c1ccc(F)cc1`, the IC50 in experiment [1] was found to be 2.5 nM.
`CCc1nc(-c2ccccc2)c(C)c(-c2ccc(F)cc2)c1/C=C/P(=O)(O)C[C@H](O)CC(=O)O`: in experiment [2], the IC50 is 4.7 nM.
With `Cc1ccccc1-c1cc(-c2ccc(F)cc2)c(C#CP(=O)(O)C[C@H](O)CC(=O)O)c(C(C)C)n1`, in experiment [2], the IC50 was found to be 32.6 nM.
On the same count and under the same terms, as for `Cc1cc(-c2ccc(F)cc2)c(C#CP(=O)(O)C[C@H](O)CC(=O)O)c(C(C)C)n1`, the figure is 231 nM.
For the compound `CC(C)c1nc2c(c(-c3ccc(F)cc3)c1COP(=O)(O)C[C@H](O)CC(=O)O)CCCc1ccccc1-2`, the IC50 in experiment [1] stood at 1.2 nM.
Consider `CC(C)c1nc(C2CCCCC2)cc(-c2ccc(F)cc2)c1C#CP(=O)(O)C[C@H](O)CC(=O)O`, for which the IC50 in experiment [2] worked out at 48.4 nM.
Turning to `CC(C)c1nc(-c2cccs2)cc(-c2ccc(F)cc2)c1C#CP(=O)(O)C[C@H](O)CC(=O)O`, the IC50 in experiment [2] is 14.6 nM.
The same measure, in the same setting: as for `Cc1c(-c2ccccc2)nc(C2CC2)c(CCP(=O)(O)C[C@H](O)CC(=O)O)c1-c1ccc(F)cc1`, the figure is 9.2 nM; as for `CC(C)c1nc2c(c(-c3ccc(F)cc3)c1C#CP(=O)(O)C[C@H](O)CC(=O)O)CCCc1ccccc1-2`, 14.4 nM.

These data come from ChEMBL document CHEMBL1125205, “Phosphorus-containing inhibitors of HMG-CoA reductase. 2. Synthesis and biological activities of a series of substituted pyridines containing a hydroxyphosphinyl moiety” (J Med Chem, 1991).
